45 compounds from PubChem BioAssay AID704 (The Scripps Research Institute Molecular Screening Center, 2007) can be followed below.

One may read the inhibition as the change of the read-out against control, counted positive when it falls.

SMILES strings stand for the structures. Screen size: about 97,000 compounds; about 770 (0.79%) were called active. This is one part of a sample in which actives are shown more often than they occur.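 How the source made its calls: active means inhibition above the screen-wide mean plus 3 SD (cut at about 35% in these data); inactive means the rest.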

The target of the experiment is Protein Rev (Human immunodeficiency virus type 1 group M subtype B (isolate WMJ22)) (UniProt P05866). The experiment in a line: HIV-1 Rev-RRE binding inhibitors, primary screen, biochemical, FRET, protein-RNA interaction (AID 704).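 Further: 0% = median DMSO wells and 100% = median Neomycin B control wells.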 The following applies: Rev peptide-RRE RNA binding, at 8 µM, stronger effect = higher value. The essentials: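 Assay system: labelled RRE RNA duplex and labelled Rev peptide / Medium: HEPES pH 7.5 salt buffer with EDTA / Reagent: labelled Rev peptide / Schedule: 5 + 15 min at 25 °C / Signal: FRET, excitation 480 nm, emission 540 nm donor and 671 nm acceptor / Benchmarks: DMSO and neomycin B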
Chain of Protein Rev (Human immunodeficiency virus type 1 group M subtype B (isolate WMJ22)) (P05866 whole entry, looked up): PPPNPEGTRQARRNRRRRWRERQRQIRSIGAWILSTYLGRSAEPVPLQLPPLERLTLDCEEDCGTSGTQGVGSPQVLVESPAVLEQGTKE
With `CCS(=O)(=O)Nc1ccc(C2=NN(S(=O)(=O)c3ccc(F)cc3)C(c3ccco3)C2)cc1` (stereo not given), the inhibition was 3.07% (inactive).

Consider `CCOC(=O)C1=C(C)Nc2sc(C(=O)c3ccc(Br)cc3)c(N)c2C1c1ccc(C(=O)OC)cc1` (stereo not given), for which the inhibition is 7.08% (inactive). In the case of `CCN(CC)c1ccc(/C=N/Nc2nc(C)cc(=O)[nH]2)cc1`, the inhibition was 15.3% (inactive). Next, `Cc1ccc(-c2noc(CSc3nnc(-c4ccncc4)n3-c3ccc(F)cc3)n2)cc1`: 1.43% (inactive); `CCOc1ccc(C(CCc2ccccc2)NC(=O)c2ccc(OC)c(OC)c2)cc1OCC` (stereo not given): -1.68% (inactive). Then `Fc1ccccc1/C=C1\CCCC2=C1Nc1ncnn1C2c1ccccc1F` (stereo not given), with 9.16% (inactive).

Regarding `O=C(C1=C(O)C(=O)N(Cc2ccccc2)C1c1cccnc1)c1ccco1` (stereo not given), the inhibition is 7.49% (inactive). For `CCOC(=O)c1c(NC(=S)Nc2ccccc2)sc2c1CCN(C)C2`, the inhibition was 103% [fluorescence artefact?] (active).

Regarding `O=C(Nc1ccc(-n2ccnc2P(=O)(O)c2ccccc2)cc1)c1ccccc1Br`, the inhibition was -0.76% (inactive). As for `CCOc1ccc(CN(Cc2ccco2)S(=O)(=O)c2ccc(-n3cnnn3)c(OC)c2)cc1`, the inhibition is 18.6% (inactive). With `CC1=CC(C)(C)Nc2ccc(OC(=O)C(Cc3ccccc3)N3C(=O)C4CCCCC4C3=O)cc21` (stereo not given), the inhibition is -0.51% (inactive). Turning to `O=c1c2ccccc2c(-c2ccc(Br)cc2)nn1Cc1ccccc1`, the inhibition was 10.1% (inactive).

As for `CCOc1ccc2c(c1)C(c1ccc(C)cc1)=NNC(c1ccc(C)cc1)=N2`, the inhibition is -0.68% (inactive). Take `CC1=NN(Cc2ccccc2)C(=O)/C1=C/c1ccc(N(C)C)cc1`: the inhibition was 13.1% (inactive).

With `CC1CCc2c(c3ccccc3[nH]c2=O)O1` (stereo not given), the inhibition is 4.83% (inactive). Next, `CCCCCCc1cc2cc(-c3nnc(-c4cccc(OC)c4)o3)c(=O)oc2cc1O`: 126% [fluorescence artefact?] (active); `COC(=O)c1sccc1-n1cccc1C(=O)C(=O)N1CCCCC1`: 4.4% (inactive). `Cc1cccc(COc2ccccc2/C=N/Nc2ccc([N+](=O)[O-])cc2)c1`: the inhibition is 64% (active). In the case of `O=C(O)C1CCN(C(=O)OCc2ccccc2)CC1`, the inhibition is 2.49% (inactive). Then `COc1cc(N2CCCC2)c(OC)cc1/C=C(/C#N)c1cccc(Br)c1`, with 115% [fluorescence artefact?] (active). For the compound `COc1cc(/C=C(\C#N)c2nc3c(s2)CC(C)CC3)ccc1O` (stereo not given), the inhibition is 66% (active).

Take `O=C(Nc1sc2c(c1-c1nc3ccccc3[nH]1)CCCC2)C1CC1`: the inhibition is 12.5% (inactive). Next, `Cc1ccc(C)c(NC(=O)C2Cc3ccccc3CN2C(=O)OCc2ccccc2)c1` (stereo not given): 15.4% (inactive); `O=C(NCc1cccnc1)c1cccnc1Sc1ccc(Cl)cc1`: 5.95% (inactive). With `CCc1nnc(NC(=O)c2nc3nccc(C)n3n2)s1`, the inhibition is 12.3% (inactive).

On to `COc1ccc([N+](=O)[O-])cc1NC(=O)CCc1ccccc1`, for which the inhibition was 1.01% (inactive). Then `COc1ccccc1NC(=O)C1=C(C)NC2=C(C(=O)CCC2)C1c1ccc(C)o1` (stereo not given), with -3.73% (inactive); and `CN(C)CCCn1c(N)c(C#N)c2nc(C#N)c(C#N)nc21`, with 44.4% (active). With `CS(=O)(=O)c1ccc2c(c1)SC1=NC(=O)/C(=C/c3ccco3)C(=N)N12`, the inhibition was 36.1% (active). Then `COc1ccc(C(=O)N2CC3(C)CC2CC(C)(C)C3)cc1OC` (stereo not given), with 1.95% (inactive); and `Cc1ccc(-n2nc3cc(C)c(NC(=O)c4cccnc4)cc3n2)cc1`, with 6.32% (inactive). Take `COc1ccc(-n2nnnc2SCc2nc(N)nc(N3CCOCC3)n2)cc1`: the inhibition is 8.05% (inactive).

For the compound `Oc1ccc(-c2onc3ccc(Cl)cc23)cc1`, the inhibition was 47.9% (active). As for `COc1ccccc1C(c1nnnn1C(C)(C)C)N1CCN(Cc2ccccc2)CC1` (stereo not given), the inhibition was 5.48% (inactive). As to `Clc1ccc(-c2cc(COc3ccccc3)no2)cc1Cl`, the inhibition is 17.6% (inactive). As for `CC(C)=C1SC(N2CCN(c3cccc(C)c3)CC2)=NC1=O`, the inhibition is 3.88% (inactive).

Turning to `CCN(CC)c1ccc(NC(=O)c2ccc(Cl)nc2)cc1`, the inhibition was -7.72% (inactive).

Turning to `Cc1cccc(C)c1N1CCN(S(=O)(=O)N2CCOCC2)CC1`, the inhibition was 8.84% (inactive). As for `CCNCCC(=O)N1c2ccccc2Sc2ccc(NC(=O)OCC)cc21`, the inhibition was -4.36% (inactive). As to `Clc1ccc2c(c1)C1=C(C(c3ccncc3)O2)C(c2ccc(Br)cc2)n2ncnc2N1` (stereo not given), the inhibition is -1.15% (inactive). For `Cc1cc(C)cc(OCC(=O)NNC(=O)c2cc3ccccc3oc2=O)c1`, the inhibition was 3.32% (inactive). For `CSc1nc(N(C)NC(=O)c2cccc(C)c2)c2ccccc2n1`, the inhibition is 3.84% (inactive).

On to `O=c1cc(C(F)(F)F)[nH]c(=O)n1C1CCCCC1`, for which the inhibition was 8.66% (inactive). Next, `CN1OC(COC(=O)c2ccc(Cl)cc2)CC1c1ccccc1` (stereo not given): 7.44% (inactive); `CC(C)c1cc(C(N)=O)c(NC(=O)c2cccc(COc3ccc(Br)cc3)c2)s1`: 15.9% (inactive).
